Rows were chosen to be rich in hits. Some 4.6% of all compounds tested hit in one or more screens of this group.
WT yeast gro inh = growth inhibition of WT yeast, mitochondrial fusion screen; inhibition, % at 10 µM; AID 1362; hit rate 2.1% among 190,000; mitochondrial fusion phenotypic screen, WT strain; in the data active = inhibition above about 58%; tested in S. cerevisiae
NCF1 inh = blocks human p47phox regulatory protein of NADPH oxidases; P14598; p47phox/p22phox peptide binding, fluorescence polarization, 2 h; inhibition, % at 24.7 µM; hit rate 0.53% among 220,000; AID 1274;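 active = inhibition above about 30%, limit read from the data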;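 note: 0% = p47phox with labelled peptide and 100% = labelled peptide alone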
Target sequence (P14598 whole entry, looked up): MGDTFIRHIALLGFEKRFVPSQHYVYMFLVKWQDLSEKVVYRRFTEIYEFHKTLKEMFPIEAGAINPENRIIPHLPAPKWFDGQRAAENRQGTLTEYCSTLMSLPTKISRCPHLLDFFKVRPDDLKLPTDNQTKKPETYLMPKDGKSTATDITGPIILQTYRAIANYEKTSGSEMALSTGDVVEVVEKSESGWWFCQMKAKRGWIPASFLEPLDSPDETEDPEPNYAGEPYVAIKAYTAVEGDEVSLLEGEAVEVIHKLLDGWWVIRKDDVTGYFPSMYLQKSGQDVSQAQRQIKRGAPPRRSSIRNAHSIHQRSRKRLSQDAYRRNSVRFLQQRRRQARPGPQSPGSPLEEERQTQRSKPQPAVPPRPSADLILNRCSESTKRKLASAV
Calb biofilm kill = mixtures killing C. albicans biofilm | hit rate 0.02% among 120,000 | inhibition, % at 7.6 µM | AID 1242 | C. albicans biofilm persisters + clotrimazole, fluorescence viability; primary screen in compound mixtures of four per well;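 note: compounds exposed to preformed 24 h biofilms for 48 h; 0% = untreated biofilm control and 100% = clotrimazole plus chlorhexidine kill blank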
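Test system: C. albicans CAF4-2 wild-type biofilms; buffer or medium: RPMI/MOPS medium, pH 7.0; schedule: 24 h biofilm formation, then 48 h compound exposure, 37 °C; detection: Alamar Blue fluorescence; measure: percent inhibition of biofilm viability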
Arbovirus anti = arbovirus infection inhibition | inhibition, % at 10 µM | AID 1251 | arbovirus infection cell-based antiviral screen | hit rate 0.37% among 200,000; in the data active = inhibition above about 30%
RAM network inh = yeast RAM network inhibition. inhibition, % at 50 µM. AID 868. S. cerevisiae dse1pr::URA3 reporter, 5-FOA growth OD615, 2 d; analog-sensitive cbk1-as2 kinase mutant strain. hit rate 1.8% among 190,000;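 active = inhibition above a set limit, 3 SD over mean compound inhibition, cut at about 8.4% in these data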;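 note: 0% = DMSO-only wells with no growth and 100% = 10 µM 1-NA-PP1 full growth; inhibition rescues growth on 5-FOA so higher OD means more RAM inhibition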
Hck-Nef inh = blocks Nef-activated human Hck kinase | Recombinant Hck-YEEI plus Nef, Z-Lyte FRET kinase assay | inhibition, % at 20 µM | hit rate 0.68% among 220,000;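 active = Hck-Nef kinase inhibition above about 50%, limit read from the data; inactive = inhibition below that limit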;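 note: 0% = DMSO with Hck plus Nef and 100% = Hck alone without Nef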
* = called active by the depositor.

Results for CCOC(=O)C1=C(CC)Nc2ccccc2N/C1=N\S(=O)(=O)c1ccc2ccccc2c1 ?
WT yeast gro inh: 72*; NCF1 inh: -17; Calb biofilm kill: 6; Arbovirus anti: -3; RAM network inh: 7; Hck-Nef inh: 25

What do the screens show for `O=C(Nc1ccc(-c2nc3ccccc3[nH]2)cc1)c1ccccc1NS(=O)(=O)c1ccc(F)cc1`?
WT yeast gro inh: -9; NCF1 inh: -90; Calb biofilm kill: 18; Arbovirus anti: -2; RAM network inh: 6; Hck-Nef inh: 4

How did CC(=O)Nc1ccc(S(=O)(=O)NCCCN2CCN(Cc3ccccc3)CC2)cc1Cl do in these assays?
NCF1 inh: -1; Calb biofilm kill: 10; Hck-Nef inh: 14

How did CSCCC(NC(=O)OC(C)(C)C)C(=O)Oc1ccc2c(=O)c(-c3ccc4c(c3)OCCO4)coc2c1 (stereo not given) do in these assays?
WT yeast gro inh: -30; NCF1 inh: -11; Arbovirus anti: 4; RAM network inh: 8.7*; Hck-Nef inh: 1

Results for NNC(=O)CNS(=O)(=O)c1ccc([N+](=O)[O-])cc1 ?
WT yeast gro inh: 15; NCF1 inh: 2; Calb biofilm kill: 6; Arbovirus anti: 1; RAM network inh: 2; Hck-Nef inh: 11

What do the screens show for `O=C(Nc1c(-c2ccccc2)nc2ccccn12)c1cccs1`?
WT yeast gro inh: 3; NCF1 inh: -9; Calb biofilm kill: 20; Arbovirus anti: 39*; RAM network inh: 1; Hck-Nef inh: 1

Results for COc1ccc(Cn2c(=O)cc(N)n(-c3ccccc3C)c2=O)cc1 ?
NCF1 inh: -5; Calb biofilm kill: 17; Hck-Nef inh: -15

Results for O=C(Nc1ccncc1)c1ccc2c(c1)C(=O)N(C1CCCCC1)C2=O ?
WT yeast gro inh: 7; NCF1 inh: 4; Arbovirus anti: -3; RAM network inh: 0; Hck-Nef inh: 1

How did Cc1cccc(NC(=O)N(Cc2nc3ccccc3c(=O)[nH]2)C2CCCC2)c1 do in these assays?
WT yeast gro inh: 78*; NCF1 inh: -2; Arbovirus anti: 4; RAM network inh: 0; Hck-Nef inh: 4

How did CCOc1ccc(C(C)=O)cc1COc1ccc(-n2cnnn2)cc1 do in these assays?
WT yeast gro inh: -14; NCF1 inh: -3; Arbovirus anti: -6; RAM network inh: 8.7*; Hck-Nef inh: -6

Results for COc1cc2c(cc1OC)C(c1ccc(-c3cc(Cl)ccc3Cl)o1)=NCC2 ?
WT yeast gro inh: 20; NCF1 inh: 51*; Arbovirus anti: 14; RAM network inh: 0; Hck-Nef inh: -4

How did C=CCn1c(=N)c(C#N)cc2c(=O)n3ccccc3nc21 do in these assays?
WT yeast gro inh: 9; NCF1 inh: 22; Calb biofilm kill: 15; Arbovirus anti: -2; RAM network inh: 0; Hck-Nef inh: 37

Results for COc1ccc(CCNCC(O)c2ccccc2)cc1 (stereo not given) ?
WT yeast gro inh: -8; NCF1 inh: 1; Calb biofilm kill: 12; Arbovirus anti: 31*; RAM network inh: 0; Hck-Nef inh: 17

How did Cc1ccc(C(=O)CSc2nnc(C(C)C)n2C)cc1C do in these assays?
WT yeast gro inh: -13; NCF1 inh: -2; Calb biofilm kill: 2; Arbovirus anti: 2; RAM network inh: 1; Hck-Nef inh: 27

How did CCOc1ccc(/C=C/C(=O)c2ccccc2)cc1 do in these assays?
NCF1 inh: -10; Calb biofilm kill: 10; Hck-Nef inh: 5

How did CCc1nc2nc(C)cc(Nc3cccc(C(F)(F)F)c3)n2n1 do in these assays?
WT yeast gro inh: 15; NCF1 inh: 0; Arbovirus anti: -18; RAM network inh: -1; Hck-Nef inh: -1

What do the screens show for `COc1ccccc1N(C)S(=O)(=O)c1ccc(C(=O)NC(C)(C)C)cc1`?
WT yeast gro inh: -6; NCF1 inh: 179*; Arbovirus anti: 0; RAM network inh: -1; Hck-Nef inh: 3

How did CCOC(=O)C1=C(C)N=c2s/c(=C/c3ccco3)c(=O)n2C1c1cccc(OC)c1 (stereo not given) do in these assays?
WT yeast gro inh: -30; NCF1 inh: -44; Arbovirus anti: -9; RAM network inh: 9.5*; Hck-Nef inh: -1

How did CC(C)NC(=S)N/N=C/c1ccc(C(C)(C)C)cc1 do in these assays?
WT yeast gro inh: 61*; NCF1 inh: 27; Calb biofilm kill: 15; Arbovirus anti: -33; RAM network inh: 3; Hck-Nef inh: 22

What do the screens show for `CCN1C(=O)/C(=C/c2cc(C)n(C)c2C)SC1=Nc1ccc(OC)cc1`?
WT yeast gro inh: 16; NCF1 inh: -11; Arbovirus anti: -6; RAM network inh: 4; Hck-Nef inh: 4

How did CSc1nc(-c2cccs2)c(C#N)c(=O)[nH]1 do in these assays?
NCF1 inh: -19; Calb biofilm kill: 11; Hck-Nef inh: 8

What do the screens show for `Nc1c(C(=O)NCCc2ccccc2)sc2nc(N3CCOCC3)c3c(c12)CCCC3`?
WT yeast gro inh: 36; NCF1 inh: 1; Calb biofilm kill: -1; Arbovirus anti: -3; RAM network inh: 2; Hck-Nef inh: 11

How did CCN(c1ccccc1)S(=O)(=O)c1cnc[nH]1 do in these assays?
WT yeast gro inh: 59*; NCF1 inh: -3; Arbovirus anti: 18; RAM network inh: 1; Hck-Nef inh: 3

Results for Cc1ccccc1NC(=O)c1ccc(N/N=C/c2ccccc2O)c([N+](=O)[O-])c1 ?
WT yeast gro inh: -17; NCF1 inh: -53; Arbovirus anti: -14; RAM network inh: 8.7*; Hck-Nef inh: 0

How did O=C(/C=N/O)NCCN1CCCCC1 do in these assays?
WT yeast gro inh: 59*; NCF1 inh: -16; Arbovirus anti: 9; RAM network inh: 1; Hck-Nef inh: 0

What do the screens show for `CC(=O)c1ccc(NC(=S)NC(C)c2ccc(Cl)cc2Cl)cc1` (stereo not given)?
WT yeast gro inh: 84*; NCF1 inh: -28; Calb biofilm kill: 18; Arbovirus anti: -39; RAM network inh: 4; Hck-Nef inh: 20

What do the screens show for `Cc1ccccc1OCC(=O)NCc1ccccc1`?
WT yeast gro inh: 8; NCF1 inh: 6; Calb biofilm kill: 18; Arbovirus anti: 8; RAM network inh: 2; Hck-Nef inh: -20

What do the screens show for `CC(C)COC(=O)c1ccc2c(c1O)C(=O)c1ccccc1C2=O`?
WT yeast gro inh: 44; NCF1 inh: -4; Arbovirus anti: -26; RAM network inh: 8.8*; Hck-Nef inh: 1

What do the screens show for `CCOC(=O)CCC(=O)Nc1ccc(S(=O)(=O)N2CCC(C)CC2)cc1`?
WT yeast gro inh: -13; NCF1 inh: 31*; Calb biofilm kill: 15; Arbovirus anti: 8; RAM network inh: 5; Hck-Nef inh: 11

Results for Cc1cccc(CN(CC(=O)N/N=C/c2cccs2)S(=O)(=O)c2ccc(Cl)cc2)c1 ?
WT yeast gro inh: 50; NCF1 inh: -7; Arbovirus anti: -33; RAM network inh: 2; Hck-Nef inh: -1
